Laboratory results taken from ChEMBL document CHEMBL4373711, “Development of 3,5-Dinitrophenyl-Containing 1,2,4-Triazoles and Their Trifluoromethyl Analogues as Highly Efficient Antitubercular Agents Inhibiting Decaprenylphosphoryl-β-d-ribofuranose 2'-Oxidase” (J Med Chem, 2019).
Converted amounts (≈) assume the structure as drawn. The source made the active and inactive calls. The rule behind the calls is not given here.

How the values were obtained:
Klebsiella pneumoniae = test: Antibacterial activity against Klebsiella pneumoniae at highest concentration measured after 24 to 48 hrs by alamar blue dye based broth microdilution assay; format: functional, organism-based
Mycobacterium kansasii [1] = test: Antimycobacterial activity against Mycobacterium kansasii CNCTC My 235/80 after 14 days; format: functional; details: CNCTC My 235/80, 336 h
Outline: (§1)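 Microdilution in Šula's semisynthetic medium; compounds in DMSO at 32–0.03 µM. Inoculum from 1.0 McFarland suspension diluted 10-4. […] Isoniazid and rifampicin as reference drugs.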

Serratia marcescens = test: Antibacterial activity against Serratia marcescens at highest concentration measured after 24 to 48 hrs by alamar blue dye based broth microdilution assay; format: functional, organism-based
[2] = tested on: Staphylococcus epidermidis; test: Antibacterial activity against Staphylococcus epidermidis at highest concentration measured after 24 to 48 hrs by alamar blue dye based broth microdilution assay; format: functional, organism-based
[3] = tested on: Trichophyton interdigitale; test: Antifungal activity against Trichophyton interdigitale ATCC 9533 CCM 8377 at highest concentration measured after 72 to 120 hrs by alamar blue dye based broth microdilution assay; format: functional
[4] = tested on: Mycobacterium tuberculosis; test: Antimycobacterial activity against Mycobacterium tuberculosis H37Rv CNCTC My 331/88 after 14 days; format: functional; details: H37Rv CNCTC My 331/88, 336 h
Outline: (§2)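 M. tuberculosis strains (H37Rv and clinical MDR/XDR isolates) tested by microdilution in Šula's semisynthetic medium. Compounds were dissolved in DMSO and tested at 32 to 0.03 µM in twofold steps. Inoculum was a 1.0 McFarland suspension diluted 10-3. Plates were incubated at 37 °C and read at 14 and 21 days.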

Candida parapsilosis = test: Antifungal activity against Candida parapsilosis ATCC 22019 CCM 8260 at highest concentration measured after 24 to 48 hrs by alamar blue dye based broth microdilution assay; format: functional, organism-based
Staphylococcus aureus [5] = test: Antibacterial activity against methicillin-resistant Staphylococcus aureus subsp. aureus ATCC 43300 CCM 4750 at highest concentration measured after 24 to 48 hrs by alamar blue dye based broth microdilution assay; format: functional, organism-based
Aspergillus flavus = test: Antifungal activity against Aspergillus flavus CCM 8363 at highest concentration measured after 24 to 48 hrs by alamar blue dye based broth microdilution assay; format: functional, organism-based
Mycobacterium avium [6] = test: Antimycobacterial activity against Mycobacterium avium CNCTC My 330/88 after 21 days; format: functional; details: CNCTC My 330/88, 504 h
Outline: (§3)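 M. avium was tested by microdilution in Šula's semisynthetic medium, with compounds dissolved in DMSO and serially diluted from 1000 down to 1. Inoculum was a 1.0 McFarland suspension diluted 10-5. Plates were incubated at 37 °C and read at 14 and 21 days. […] Isoniazid and rifampicin served as standards.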

Enterococcus faecalis = test: Antibacterial activity against Enterococcus faecalis ATCC 29212 CCM 4224 at highest concentration measured after 24 to 48 hrs by alamar blue dye based broth microdilution assay; format: functional, organism-based
Pichia kudriavzevii = test: Antifungal activity against Candida krusei ATCC 6258 CCM8271 at highest concentration measured after 24 to 48 hrs by alamar blue dye based broth microdilution assay; format: functional, organism-based
Lichtheimia corymbifera = test: Antifungal activity against Lichtheimia corymbifera CCM 8077 at highest concentration measured after 24 to 48 hrs by alamar blue dye based broth microdilution assay; format: functional, organism-based
Mycobacterium kansasii [7] = test: Antimycobacterial activity against Mycobacterium kansasii CNCTC My 235/80 after 21 days; format: functional; details: CNCTC My 235/80, 504 h; outline: as §1
Candida tropicalis = test: Antifungal activity against Candida tropicalis ATCC 750 CCM 8264 at highest concentration measured after 24 to 48 hrs by alamar blue dye based broth microdilution assay; format: functional, organism-based
Mycobacterium kansasii [8] = test: Antimycobacterial activity against Mycobacterium kansasii CNCTC My 235/80 after 7 days; format: functional; details: CNCTC My 235/80, 168 h; outline: as §1
Mycobacterium kansasii [9] = test: Antimycobacterial activity against Mycobacterium kansasii 6509/96 after 21 days; format: functional; details: 6509/96, 504 h; outline: as §1
Mycobacterium avium [10] = test: Antimycobacterial activity against Mycobacterium avium CNCTC My 330/88 after 14 days; format: functional; details: CNCTC My 330/88, 336 h; outline: as §3
Candida albicans = test: Antifungal activity against Candida albicans ATCC 24433 CCM 8320 at highest concentration measured after 24 to 48 hrs by alamar blue dye based broth microdilution assay; format: functional, organism-based
Mycobacterium kansasii [11] = test: Antimycobacterial activity against Mycobacterium kansasii 6509/96 after 7 days; format: functional; details: 6509/96, 168 h; outline: as §1
Staphylococcus aureus [12] = test: Antibacterial activity against Staphylococcus aureus subsp. aureus ATCC 29213 CCM 4223 at highest concentration measured after 24 to 48 hrs by alamar blue dye based broth microdilution assay; format: functional, organism-based
Escherichia coli = test: Antibacterial activity against Escherichia coli ATCC 25922 CCM 3954 at highest concentration measured after 24 to 48 hrs by alamar blue dye based broth microdilution assay; format: functional, organism-based
Pseudomonas aeruginosa = test: Antibacterial activity against Pseudomonas aeruginosa ATCC 27853 CCM 3955 at highest concentration measured after 24 to 48 hrs by alamar blue dye based broth microdilution assay; format: functional, organism-based
Aspergillus fumigatus = test: Antifungal activity against Aspergillus fumigatus ATCC 204305 at highest concentration measured after 24 to 48 hrs by alamar blue dye based broth microdilution assay; format: functional, organism-based
[13] = tested on: Mycobacterium tuberculosis; test: Antimycobacterial activity against Mycobacterium tuberculosis H37Rv CNCTC My 331/88 after 21 days; format: functional; details: H37Rv CNCTC My 331/88, 504 h; outline: as §2
Mycobacterium kansasii [14] = test: Antimycobacterial activity against Mycobacterium kansasii 6509/96 after 14 days; format: functional; details: 6509/96, 336 h; outline: as §1

SMILES	MIC99 (Mycobacterium kansasii [1])	MIC99 [4]	MIC99 (Mycobacterium avium [6])	MIC99 (Mycobacterium kansasii [7])	MIC99 (Mycobacterium kansasii [8])	MIC99 (Mycobacterium kansasii [9])	MIC99 (Mycobacterium avium [10])	MIC99 (Mycobacterium kansasii [11])	MIC99 [13]	MIC99 (Mycobacterium kansasii [14])	further results
O=[N+]([O-])c1cc(-c2nnc(SCc3ccccc3)n2Cc2ccc(Cl)cc2Cl)cc([N+](=O)[O-])c1	4 µM (≈ 2.07 µg/mL)	2 µM (≈ 1.03 µg/mL)	16 µM (≈ 8.26 µg/mL)	4 µM (≈ 2.07 µg/mL)	2 µM (≈ 1.03 µg/mL)	4 µM (≈ 2.07 µg/mL)	16 µM (≈ 8.26 µg/mL)	4 µM (≈ 2.07 µg/mL)	2 µM (≈ 1.03 µg/mL)	4 µM (≈ 2.07 µg/mL)	Activity (Klebsiella pneumoniae): inactive; Activity (Serratia marcescens): inactive; Activity [2]: inactive; Activity [3]: inactive; Activity (Candida parapsilosis): inactive; Activity (Staphylococcus aureus [5]): inactive; Activity (Aspergillus flavus): inactive; Activity (Enterococcus faecalis): inactive; Activity (Pichia kudriavzevii): inactive; Activity (Lichtheimia corymbifera): inactive; Activity (Candida tropicalis): inactive; Activity (Candida albicans): inactive; Activity (Staphylococcus aureus [12]): inactive; Activity (Escherichia coli): inactive; Activity (Pseudomonas aeruginosa): inactive; Activity (Aspergillus fumigatus): inactive
O=[N+]([O-])c1cc(Cn2c(SCc3ccc(Cl)c(Cl)c3)nnc2-c2ccccc2)cc([N+](=O)[O-])c1	8 µM (≈ 4.13 µg/mL)	8 µM (≈ 4.13 µg/mL)	250 µM (≈ 129 µg/mL)	16 µM (≈ 8.26 µg/mL)	4 µM (≈ 2.07 µg/mL)	16 µM (≈ 8.26 µg/mL)	250 µM (≈ 129 µg/mL)	8 µM (≈ 4.13 µg/mL)	16 µM (≈ 8.26 µg/mL)	16 µM (≈ 8.26 µg/mL)	Activity (Klebsiella pneumoniae): inactive; Activity (Serratia marcescens): inactive; Activity [2]: inactive; Activity [3]: inactive; Activity (Candida parapsilosis): inactive; Activity (Staphylococcus aureus [5]): inactive; Activity (Aspergillus flavus): inactive; Activity (Enterococcus faecalis): inactive; Activity (Pichia kudriavzevii): inactive; Activity (Lichtheimia corymbifera): inactive; Activity (Candida tropicalis): inactive; Activity (Candida albicans): inactive; Activity (Staphylococcus aureus [12]): inactive; Activity (Escherichia coli): inactive; Activity (Pseudomonas aeruginosa): inactive; Activity (Aspergillus fumigatus): inactive
O=[N+]([O-])c1ccc(-c2nnc(SCc3cc([N+](=O)[O-])cc([N+](=O)[O-])c3)n2Cc2ccccc2)cc1	4 µM (≈ 1.97 µg/mL)	4 µM (≈ 1.97 µg/mL)	250 µM (≈ 123 µg/mL)	4 µM (≈ 1.97 µg/mL)	2 µM (≈ 0.985 µg/mL)	8 µM (≈ 3.94 µg/mL)	250 µM (≈ 123 µg/mL)	2 µM (≈ 0.985 µg/mL)	4 µM (≈ 1.97 µg/mL)	4 µM (≈ 1.97 µg/mL)	–
O=[N+]([O-])c1cc(CSc2nnc(-c3ccc(Cl)c(Cl)c3)n2Cc2ccccc2)cc([N+](=O)[O-])c1	2 µM (≈ 1.03 µg/mL)	2 µM (≈ 1.03 µg/mL)	250 µM (≈ 129 µg/mL)	2 µM (≈ 1.03 µg/mL)	1 µM (≈ 0.516 µg/mL)	4 µM (≈ 2.07 µg/mL)	250 µM (≈ 129 µg/mL)	2 µM (≈ 1.03 µg/mL)	2 µM (≈ 1.03 µg/mL)	4 µM (≈ 2.07 µg/mL)	–
CCNC(=S)NNC(=O)c1cc([N+](=O)[O-])cc([N+](=O)[O-])c1	> 32 µM	> 32 µM	1000 µM (≈ 313 µg/mL)	> 32 µM	> 32 µM	> 32 µM	1000 µM (≈ 313 µg/mL)	> 32 µM	> 32 µM	> 32 µM	–
O=[N+]([O-])c1cc(CSc2nnc(-c3ccccc3)n2-c2ccccc2)cc([N+](=O)[O-])c1	4 µM (≈ 1.73 µg/mL)	4 µM (≈ 1.73 µg/mL)	> 1000 µM	8 µM (≈ 3.47 µg/mL)	2 µM (≈ 0.867 µg/mL)	8 µM (≈ 3.47 µg/mL)	> 1000 µM	2 µM (≈ 0.867 µg/mL)	4 µM (≈ 1.73 µg/mL)	4 µM (≈ 1.73 µg/mL)	–
O=[N+]([O-])c1cc(Cn2c(SCc3ccc(Cl)cc3)nnc2-c2ccccc2)cc([N+](=O)[O-])c1	8 µM (≈ 3.86 µg/mL)	8 µM (≈ 3.86 µg/mL)	250 µM (≈ 120 µg/mL)	16 µM (≈ 7.71 µg/mL)	4 µM (≈ 1.93 µg/mL)	32 µM (≈ 15.4 µg/mL)	250 µM (≈ 120 µg/mL)	16 µM (≈ 7.71 µg/mL)	16 µM (≈ 7.71 µg/mL)	32 µM (≈ 15.4 µg/mL)	–
Cc1ccc(-c2nnc(SCc3cc([N+](=O)[O-])cc(C(F)(F)F)c3)n2Cc2ccccc2)cc1	> 32 µM	> 32 µM	250 µM (≈ 121 µg/mL)	> 32 µM	> 32 µM	> 32 µM	250 µM (≈ 121 µg/mL)	> 32 µM	> 32 µM	> 32 µM	–
O=[N+]([O-])c1cc(CSc2nnc(-c3ccccc3)[nH]2)cc([N+](=O)[O-])c1	8 µM (≈ 2.86 µg/mL)	2 µM (≈ 0.715 µg/mL)	125 µM (≈ 44.7 µg/mL)	8 µM (≈ 2.86 µg/mL)	4 µM (≈ 1.43 µg/mL)	16 µM (≈ 5.72 µg/mL)	62 µM (≈ 22.2 µg/mL)	4 µM (≈ 1.43 µg/mL)	4 µM (≈ 1.43 µg/mL)	8 µM (≈ 2.86 µg/mL)	–
Cn1c(SCc2cc([N+](=O)[O-])cc([N+](=O)[O-])c2)nnc1-c1ccccc1	8 µM (≈ 2.97 µg/mL)	4 µM (≈ 1.49 µg/mL)	250 µM (≈ 92.8 µg/mL)	16 µM (≈ 5.94 µg/mL)	4 µM (≈ 1.49 µg/mL)	16 µM (≈ 5.94 µg/mL)	125 µM (≈ 46.4 µg/mL)	4 µM (≈ 1.49 µg/mL)	4 µM (≈ 1.49 µg/mL)	8 µM (≈ 2.97 µg/mL)	–
Cc1ccc(-c2nnc(SCc3cc([N+](=O)[O-])cc([N+](=O)[O-])c3)n2Cc2ccccc2)cc1	4 µM (≈ 1.85 µg/mL)	4 µM (≈ 1.85 µg/mL)	250 µM (≈ 115 µg/mL)	4 µM (≈ 1.85 µg/mL)	4 µM (≈ 1.85 µg/mL)	4 µM (≈ 1.85 µg/mL)	250 µM (≈ 115 µg/mL)	4 µM (≈ 1.85 µg/mL)	4 µM (≈ 1.85 µg/mL)	4 µM (≈ 1.85 µg/mL)	–
